Assay results: paper PMC7116464 (Biochemical pharmacology, 2019)

What was measured:
[1] = tested on: Leishmania tarentolae promastigotes (LtP); assay: Viability assay of LtP; type: cell-based; conditions: calculated from IC50, J774/IC50, LtP
J774 macrophages = assay: Viability assay of J774 cells; type: cell-based, murine; conditions: Mus musculus, J774, read-out: IC50 J774
In short: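 J774A.1 macrophages seeded at 1 × 10^5/mL in DMEM/10% FCS and allowed to attach for 24 h (37 °C, 5% CO2). Wells washed with PBS and refilled with medium. Compounds added from 25 or 200 µM in five 1:5 serial dilutions, triplicate. After 24 h, 20 µM resazurin (final) added for 4 h; fluorescence read at ex 560/em 590 nm.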

[2] = tested on: Leishmania tarentolae promastigotes (LtP); type: cell-based; conditions: for IC50: Leishmania tarentolae, read-out: IC50 in the absence of additional inhibitors; for influence on the antileishmanial action (IC50) of Asc and Art: PIH 100 µM, SnMP 50 µM, CrMP 50 µM, NAC 2 mM, LtP in YEM/PBS with 6 µM hemin
[3] = tested on: HO-like activity in LtP homogenates; assay: Heme oxygenase-like activity; type: biochemical, Leishmania tarentolae
[4] = tested on: labile iron pool (LIP) in LtP; assay: Low temperature EPR spectroscopy of the labile iron pool in LtP; type: cell-based, Leishmania tarentolae; conditions: 1 mM EP, 1 h at 26 °C, EPR at 77 K
splenic parasite burden = conditions: Art orally 25 mg/kg body weight vs SAG 20 mg/kg body weight; cited from earlier work
[5] = tested on: hemin degradation in LtP homogenates and SGF/MCF fractions; assay: Hemin degradation in LtP homogenates and SGF/MCF subfractions by HPLC; type: biochemical, Leishmania tarentolae; conditions: 40 µM ZnPP, 7 µM hemin, 0, 2 or 4 h at 26 °C
In short: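 LtP homogenates from hypo-osmotic lysis and freeze–thaw (37 mg protein/mL), or pooled SGF/MCF pellets from differential centrifugation (3.7 mg protein/mL). Samples diluted in phosphate buffer pH 7.4 with 7 µM hemin plus 1.1 mM NADPH or 40 µM ZnPP; 0, 2 or 4 h at 26 °C. Hemin followed by HPLC-UV, normalised to 0 h; mean ± SD, n = 3.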

[6] = tested on: Leishmania tarentolae promastigotes (LtP); assay: Metal; type: cell-based; conditions: 0 - 3 days; for iron content in LtP: 10 µM SnMP or 1 µM ZnPP, ICP-OES
In short: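 Promastigotes (3.6 × 10^7/mL at day 0, OD600 0.3) grown in medium alone, with 10 µM SnMP or with 1 µM ZnPP for 0–3 days at 27 °C. After acid digestion (final 2 h at 75 °C), Fe measured by ICP-OES against 0.01–10 ppm standards. Sn measured by ICP-MS (120Sn, 0.1–100 ppb standards, isotope-corrected) after further 3-fold dilution. Results given as amol/cell.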

[7] = SnMP or CrMP 38 µM, 77 µM, hemin 6.67 µM, NADPH 1 mM, RLS, 27 °C, 30 min

Compound	IC50, J774/IC50, LtP (selectivity index) [1]	IC50 (J774 macrophages) [µM]	influence on the antileishmanial action (IC50) of Asc and Art [2]	further results
C[C@H]1[C@H](OC(=O)CCC(=O)O)O[C@@H]2O[C@@]3(C)CC[C@H]4[C@H](C)CC[C@@H]1[C@@]24OO3 [Arsu, artesunate]	9	16.9 ± 5.2	–	–
C[C@@H]1CC[C@H]2[C@@H](C)C(=O)O[C@@H]3O[C@@]4(C)CC[C@@H]1[C@]32OO4 [Art, artemisinin]	–	192 ± 41.1	–	IC50 [2]: 2.96 ± 0.71 µM; HO-like activity (bilirubin formation) ([3]; Art 500 µM in the presence of catalase 2520 U/mL): inhibited the HO-like activity in LtP homogenates; influence on the redox state of the LIP (apparent Fe3+) [4]: influences the redox state of the LIP in LtP to a much lesser extent than Asc; splenic parasite burden (splenic parasite burden): reduce the splenic parasite burden slightly more than sodium antimony gluconate (SAG)
CC(C)C12C=CC(C)(CC1)OO2 (centres unmarked) [Asc, Ascaridole]	7	202 ± 38.2	–	IC50 [2]: 28.3 ± 6.7 µM
C[C@H]1[C@@H](O)O[C@@H]2O[C@@]3(C)CC[C@H]4[C@H](C)CC[C@@H]1[C@@]24OO3 [DHA, dihydroartemisinin]	20	14.8 ± 6.49	–	–
C[C@@H]1CC[C@H]2[C@@H](C)C(=O)O[C@@H]3O[C@@]4(C)CC[C@@H]1[C@]32O4 [DeoxyArt, deoxyartemisinin]	1	> 200	–	–
CC(=O)N[C@@H](CS)C(=O)O [NAC, N-acetylcysteine]	–	–	inhibited the action of Asc and even stronger that of Art	–
Cc1ncc(CO)c(/C=N/NC(=O)c2ccncc2)c1O [PIH, Pyridoxal isonicotinoyl hydrazone]	–	–	non-selectively inhibited the action of both Asc and Art in a similar fashion	–
N=C(N)c1ccc(OCCCCCOc2ccc(C(=N)N)cc2)cc1 [Pen, pentamidine isethionate]	15	12.3 ± 3.96	–	–
C=CC1=C(C)c2cc3[n-]c(cc4nc(cc5[n-]c(cc1n2)c(C)c5C=C)C(C)=C4CCC(=O)O)c(CCC(=O)O)c3C.[Zn+2] [ZnPP, zinc protoporphyrin]	–	–	–	hemin degradation [5]: strongly inhibited; iron content in LtP [6]: small decline but no total inhibition of iron import into LtP
Tin mesoporphyrin [SnMP]	–	–	inhibited the antileishmanial activity of Art stronger than that of Asc	HO-like activity (bilirubin formation) [3, 7]: inhibit this HO-like activity; iron content in LtP [6]: almost identical over several days; Sn accumulation in LtP ([6]; 10 µM SnMP, ICP-MS): taken up into LtP
chromium mesoporphyrin [CrMP]	–	–	inhibited the antileishmanial activity of Art stronger than that of Asc	HO-like activity (bilirubin formation) [3, 7]: inhibit this HO-like activity
